Sampled rows, rich in hits. Any-hit rate of the full collection: about 1.9%.
DNA FID counter – fluorescent intercalator displacement, NS3 helicase counter-screen | DNA fluorescent intercalator displacement, fluorescence | inhibition, % at 7.9 µM | hit rate 0.17% among 290,000; in the data active = inhibition above about 37%;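 note: higher means more ethidium bromide displaced from hairpin DNA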
HCV NS3 hel inh – inhibitors of Hepatitis C virus NS3 helicase; NS3 helicase DNA unwinding, Cy5 molecular beacon fluorescence; inhibition, % at 10.9 µM; hit rate 0.56% among 290,000; AID 1800;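 active = inhibition above the mean of all tested compounds plus 3 SD, set per campaign, cut at about 35% in these data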
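Control set: DMSO versus 110 µM thioflavine S; Material: NS3 helicase fragment of HCV; Measured by: Cy5 fluorescence at 0 and 60 min, beacon hairpin quenching; Read-out basis: percent inhibition from t60/t0 fluorescence ratio; Times: reaction time 60 min, 25 °C; Repeats: single replicate; Compound dosing: single dose, 10.9 µM nominal final, DMSO 0.8% final.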
pCIP destab – lowers stability of the mouse p/CIP coactivator protein. AID 1984. Q05BA5. decrease of EGFP signal, % at 10 µM. F442A p/CIP-EGFP cells, EGFP fluorescence, 16 h. hit rate 0.01% among 290,000;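 active = EGFP signal decrease of at least 30% at 10 µM or well 3 SD below plate mean, unless failing retest; inactive = the rest, including hits failing retest or dose response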
Target sequence (Q05BA5 1-1403): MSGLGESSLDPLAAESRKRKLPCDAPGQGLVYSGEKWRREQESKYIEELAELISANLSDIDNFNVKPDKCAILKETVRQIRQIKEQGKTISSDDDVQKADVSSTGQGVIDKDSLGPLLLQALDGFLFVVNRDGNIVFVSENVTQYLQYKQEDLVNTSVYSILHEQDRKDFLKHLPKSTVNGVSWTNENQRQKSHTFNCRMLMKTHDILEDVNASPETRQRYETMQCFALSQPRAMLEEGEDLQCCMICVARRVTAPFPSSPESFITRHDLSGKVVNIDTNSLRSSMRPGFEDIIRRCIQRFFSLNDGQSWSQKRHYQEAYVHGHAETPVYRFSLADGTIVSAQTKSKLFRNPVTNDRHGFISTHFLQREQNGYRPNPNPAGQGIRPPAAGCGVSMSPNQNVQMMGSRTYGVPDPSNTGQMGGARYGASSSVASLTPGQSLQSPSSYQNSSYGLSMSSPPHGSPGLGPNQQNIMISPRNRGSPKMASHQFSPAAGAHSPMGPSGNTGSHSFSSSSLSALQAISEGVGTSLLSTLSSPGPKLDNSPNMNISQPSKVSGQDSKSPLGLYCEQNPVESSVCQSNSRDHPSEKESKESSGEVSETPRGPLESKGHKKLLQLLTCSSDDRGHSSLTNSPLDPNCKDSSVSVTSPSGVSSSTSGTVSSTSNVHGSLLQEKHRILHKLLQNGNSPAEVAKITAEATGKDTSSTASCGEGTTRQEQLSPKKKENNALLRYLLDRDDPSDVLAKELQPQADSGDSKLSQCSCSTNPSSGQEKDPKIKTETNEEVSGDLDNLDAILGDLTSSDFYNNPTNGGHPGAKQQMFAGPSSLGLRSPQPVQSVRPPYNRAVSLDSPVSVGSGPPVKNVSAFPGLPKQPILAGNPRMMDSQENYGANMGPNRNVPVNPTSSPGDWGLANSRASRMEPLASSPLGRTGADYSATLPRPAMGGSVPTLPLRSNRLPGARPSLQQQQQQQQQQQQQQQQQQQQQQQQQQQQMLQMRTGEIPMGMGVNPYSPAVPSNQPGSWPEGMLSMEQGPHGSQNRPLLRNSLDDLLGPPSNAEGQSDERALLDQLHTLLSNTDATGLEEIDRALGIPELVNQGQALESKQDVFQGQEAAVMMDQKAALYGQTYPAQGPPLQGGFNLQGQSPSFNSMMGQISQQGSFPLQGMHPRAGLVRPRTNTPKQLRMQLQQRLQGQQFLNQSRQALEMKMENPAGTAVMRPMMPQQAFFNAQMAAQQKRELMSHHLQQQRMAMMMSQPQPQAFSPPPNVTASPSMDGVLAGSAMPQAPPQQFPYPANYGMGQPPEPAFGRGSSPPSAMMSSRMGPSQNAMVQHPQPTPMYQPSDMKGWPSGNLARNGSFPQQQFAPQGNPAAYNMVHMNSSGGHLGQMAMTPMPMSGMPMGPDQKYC
GPR7 antag – blocks human GPR7 receptor signaling; inhibition, % at 4.4 µM; P48145; hit rate 1.1% among 290,000; GPR7-expressing cells, fluorescence antagonist assay; AID 1861; in the data active = inhibition above about 16%, passing the limit was not always enough;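 note: cells stimulated with the agonist NPW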
core dimer inh – blocks dimerization of HCV core protein | inhibition, % at 5 µM | AID 1899 | TR-FRET GST/Flag-core106 dimerization, 1536-well | hit rate 0.33% among 300,000;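 active = inhibition above the mean of all tested compounds plus 3 SD, set per screening campaign, cut at about 45% in these data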
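Test system: GST/Flag-tagged HCV core106 proteins; Medium: KF-containing HEPES buffer, pH 7.45, DTT, CHAPS, BSA; Times: compound-protein-antibody incubation 4 h at 22.5 °C; Detection: TR-FRET 671 and 617 nm emission; Benchmarks: wells lacking GST-core106 and wells with excess unlabelled core106.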
GPR7 antag conf – confirmation of human GPR7 antagonists. shares compounds with GPR7 antag. hit rate 52% among 2,400. GPR7-expressing cells, calcium fluorescence antagonist mode. inhibition, % at 4.4 µM; in the data active = inhibition above about 24%;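 note: stimulated with the GPR7 agonist NPW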
MCHR1 antagonist – counter-screen for GPR7 antagonists: antagonists of human MCHR1. shares compounds with GPR7 antag. AID 2148. hit rate 62% among 2,400. MCHR1-expressing cells, fluorescence antagonist assay. inhibition, % at 4.4 µM; in the data active = inhibition above about 22%
Of the large screens only hits and unclear results are named; the others gave an inactive call (follow-up assays come after a bar, where shown).

O=C(CS(=O)(=O)c1cn(CC(=O)N2CCCC2)c2ccccc12)Nc1ccccc1F	none
CCC[C@@H](CN[C@@H](CNC)[C@H](C)CC)NCC1CCC(C(C)(C)C)CC1 (some centres not stated)	DNA FID counter 40, GPR7 antag 47 | GPR7 antag conf 51 | MCHR1 antagonist 64
CC1(CCc2ccc3c(c2)OCO3)NCCc2c1[nH]c1ccccc21 (configuration not stated)	GPR7 antag 60 | GPR7 antag conf 39 | MCHR1 antagonist 45
O=C(COc1ccccc1)Nc1ccc2oc(=O)ccc2c1	none
O=C1NCCN(C(=O)CCc2nnc(-c3ccsc3)o2)C1c1ccc(F)cc1 (configuration not stated)	none
COc1ccc(NC(=O)C(Cl)=C(Cl)Cl)cn1	none (no result: core dimer inh)
Cn1ncc(Cl)c1C(=O)Nc1ccc(CN2CCCCC2)cc1	none
O=C(c1ccccc1F)N1CCN(c2cccc(C(F)(F)F)c2)CC1	GPR7 antag 23 | GPR7 antag conf inactive | MCHR1 antagonist inactive
O=C(COc1ccc2ccccc2c1)Nc1ccc(Cc2ccncc2)cc1	none
Cc1cccc(C)c1N(CC(O)Cn1c2ccccc2c2ccccc21)S(C)(=O)=O (configuration not stated)	GPR7 antag 28.9 | GPR7 antag conf 37.4 | MCHR1 antagonist 36.4
CCN(CC)c1nc(Nc2ccc([N+](=O)[O-])cc2)nc(N(CC)CC)n1	none
CC(C)(C)n1nc2c(c1NC(=O)c1ccccc1)CS(=O)(=O)C2	none
Cc1ccc(CN(C(=O)c2c(F)cccc2F)C2CC(C)(C)NC(C)(C)C2)o1	GPR7 antag 25 | GPR7 antag conf inactive | MCHR1 antagonist inactive
COc1ccc(C)cc1NC(=O)CCNC(=O)Cn1ccc2ccccc2c1=O	none
Cc1c2ccccc2cc[n+]1CCCS(=O)(=O)[O-]	none
CC(=O)NC(CC(=O)NC1CCCCCC1)c1ccccc1 (configuration not stated)	none
O=C(c1ccc2c(c1)OCO2)N(CC1CCCO1)C1(C(=O)NC2CCCC2)CCCCC1 (configuration not stated)	GPR7 antag 32 | GPR7 antag conf 31 | MCHR1 antagonist inactive
COc1cc(C(=O)O/N=C2/C=C(C)C(=O)C=C2C)cc(OC)c1OC	none
CCC(C)NC(=O)c1ccc2nc(Cc3ccc(OC)cc3)oc2c1 (configuration not stated)	none
CCOC(=O)C1CCN(C(=O)CNC(=O)c2nn(-c3ccc(OC)cc3)c(=O)c3ccccc23)CC1	none
COC(=O)c1ccc(CN2CCN(Cc3ccc(F)cc3)C(CCO)C2)cc1 (configuration not stated)	none
C[C@]12CCC(O)CC1CCC1C2CC[C@]2(C)C(c3cc(C(F)(F)F)n[nH]3)CCC12 (some centres not stated)	none
COc1ccc(CNC(=O)C(OC(=O)c2ccco2)c2ccc(F)cc2)cc1 (configuration not stated)	none
CCOC(=O)C(=CNc1cc(OC)ccc1-n1cccc1)C(=O)OCC	none
Cc1cc2c(cc(C(=O)OCC(=O)NCc3ccco3)n2C)s1	GPR7 antag 29 | GPR7 antag conf inactive | MCHR1 antagonist 22
CC(C)(C)n1nc2c(c1NC(=O)c1c(F)cccc1F)CS(=O)(=O)C2	GPR7 antag 43 | GPR7 antag conf 28 | MCHR1 antagonist 22
CC1(C)CC(=O)C(C=NCC(N)=O)=C(O)C1	none
Cc1c(C(=O)N2CCN(Cc3ccccc3)CC2)oc2c1C(=O)CC(C)(C)C2	none
Cc1ccc(CC(=O)NNC(=O)c2ccncc2)cc1C	none (no result: DNA FID counter, HCV NS3 hel inh, pCIP destab, GPR7 antag)
O=C(NCc1cccnc1)c1cc(-c2ccc(Cl)cc2)oc1C(F)(F)F	GPR7 antag 34 | GPR7 antag conf 24 | MCHR1 antagonist inactive
COc1ccccc1CC(=O)N1CCN(c2cccc(C(F)(F)F)c2)CC1	GPR7 antag 26 | GPR7 antag conf 38 | MCHR1 antagonist 38
C[C@@H]1NC(=O)N(CCCn2ccnc2)C1=O	none
COc1cccc(N2CCN(c3ccc([N+](=O)[O-])cn3)CC2)c1	GPR7 antag 41 | GPR7 antag conf 40 | MCHR1 antagonist 72
COc1cccc(N=Cc2c(O)c3ccccc3oc2=O)c1	GPR7 antag 28 | GPR7 antag conf inactive | MCHR1 antagonist 31
COc1cccc(C(=O)NCCS(=O)(=O)NC2CCCC2)c1	none (no result: DNA FID counter, HCV NS3 hel inh, pCIP destab, GPR7 antag)
CC(=O)Nc1cccc(C(=O)/C=C/c2ccc(N(C)C)cc2)c1	GPR7 antag 29 | GPR7 antag conf 60 | MCHR1 antagonist 62
COc1cc(OC)c(S(=O)(=O)N2CCCCC2)cc1S(=O)(=O)N1CCCCC1	GPR7 antag 48 | GPR7 antag conf 46 | MCHR1 antagonist inactive
O=C(ON=C1CCN(c2ccc([N+](=O)[O-])cc2)CC1)c1ccccc1	none
O=C(COc1ccccc1[N+](=O)[O-])NCCC1=CCCCC1	none
O=C(O)COn1c(-c2ccccc2)nc2ccc([N+](=O)[O-])cc21	GPR7 antag 31 | GPR7 antag conf inactive | MCHR1 antagonist inactive
O=C(Nc1ccc(F)cc1F)NC1CCN(S(=O)(=O)c2ccc(F)cc2)CC1	GPR7 antag 37.0 | GPR7 antag conf inactive | MCHR1 antagonist inactive
Cc1cc(CSc2ccccc2C(=O)O)on1	none
CCOC(=O)N1CCN(C(=O)c2nn(-c3cc(OC)cc(OC)c3)c(=O)c3ccccc23)CC1	none
S=C(NCc1ccccc1Cl)NC1CCCC1	GPR7 antag 21 | GPR7 antag conf inactive | MCHR1 antagonist inactive
CCCN(CCC)c1nc(Cl)nc(NCc2ccco2)n1	GPR7 antag 21 | GPR7 antag conf inactive | MCHR1 antagonist inactive
CC(CC(=O)NC1CCCC1)c1ccccc1 (configuration not stated)	GPR7 antag 34 | GPR7 antag conf inactive | MCHR1 antagonist inactive
O=c1c2[nH]c3ccccc3c2ncn1CCC1=CCCCC1	none
Cc1cc(C)nc(NS(=O)(=O)c2ccc(NC(=O)c3snnc3C)cc2)n1	none
O=C1NC(=S)S/C1=C\c1coc2ccc(O)cc2c1=O	GPR7 antag 21 | GPR7 antag conf inactive | MCHR1 antagonist inactive

Source: PubChem BioAssay (several laboratories)
